Assay results published in publication PMC9796681 (British Journal of Clinical Pharmacology, 2022).
“And” between values parts separate entries of the source, which are not always exact repeats. Equal entries are not always repeated. “Also recorded” adds a separate entry of the source. Where two headings read alike, the source gives them in different places.

What was measured:
[1] = cited from earlier work
[2] = two-compartment model; gouty; cited from earlier work
[3] = Population pharmacokinetic analysis; format: in vivo, human
Procedure, shortened: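 Healthy young subjects: single 80 mg dose, fasting, sampled predose to 102 h. Gout patients: 40-160 mg/day at steady state (≥7 days after dose change), up to four samples at 1–24 h post-dose. Plasma assayed by HPLC-fluorescence, LLQ 0.005 µg mL-1. Two-compartment model, first-order elimination; power covariate model normalised to median; shared random effect on availability (FVAR); food tested on ka and F.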

[4] = one-compartment model; cited from earlier work
[5] = single dose 80 mg, healthy subjects

For Cc1nc(-c2ccc(OCC(C)C)c(C#N)c2)sc1C(=O)O[C@@H]1O[C@H](C(=O)O)[C@@H](O)[C@H](O)[C@H]1O [Febuxostat glucuronide], the “proportion of the febuxostat dose as glucuronide, excreted by the kidneys” value ([1]; published data) is listed as “about 40%”.
For Cc1nc(-c2ccc(OCC(C)C)c(C#N)c2)sc1C(=O)O [febuxostat], the “Residual CV” value [2] is listed as 71%, the “Vc/F, final estimate” value [2] is listed as 32.2 L and the “Vp/F, final estimate” value [2] is listed as 22.2 L. The “ka, absorption rate constant” value [2] was 13 h⁻¹, the “BSV-CL/F, between-subject variability (coefficient of variation)” value ([3]; final model) was 13.6% and 13.6 (37.4) % and the “BSV-FVAR, common variability on oral availability” value ([3]; final model) was 27.7 (21.2) %. For the same molecule, the “BSV-Vc/F, between-subject variability (coefficient of variation)” value ([3]; final model) was 22% and 22.0 (35.4) %, the “BSV-Vp/F, between-subject variability (coefficient of variation)” value ([3]; final model) was 19.5% and 19.5 (58.2) % and the “Covariate BMI (ϴ 7), power exponent on Vc/F” value ([3]; final model, body mass index, median 30.6 kg m^−2) was 0.996. The “Covariate food on ka” value ([3]; final model, fed status) was −0.869, the “Covariate food on oral availability” value ([3]; final model, fed status) was −0.667 and the “reduction of absorption rate constant ka by food” value ([3]; final model, fed versus fasted) was 87%. For the same molecule, the “reduction of oral availability (relative bioavailability) by food” value ([3]; final model, fed versus fasted) was 67%, the “RUV-CV%, residual unexplained variability” value ([3]; final model, proportional residual error) was 39.9 (10.1) % and the “absorption rate constant ka (ϴ 5), population mean” value ([3]; final two-compartment model) was 3.6 h⁻¹ and 3.62 h⁻¹. For the same molecule, the “apparent peripheral volume of distribution Vp/F (ϴ 4), population mean” value ([3]; final two-compartment model) was 19.4 L, the “intercompartmental clearance Q (ϴ 3), population mean” value ([3]; final two-compartment model) was 1.25 L/h and the Vd/F ([3]; human, plasma, oral) was 32.8 L. The “ka, absorption rate constant” value [4] was 2.52 h⁻¹, the “effect of mild and moderate hepatic impairment on the pharmacokinetics” value ([1]; Child-Pugh class A and B) was “no effect; also recorded: did not affect” and the CL/F ([1]; Japanese subjects who had gout or were hyperuricaemic) was 9.9 L/h. The “reduction of apparent clearance by UGT polymorphisms” value ([1]; UGT six and 28 variants) was 22%, the “ka, value assumed” value ([1]; assumed by Hirai et al) was 2.18 h⁻¹ and the “decline of plasma concentration over the dosage interval” value ([1]; dosage interval 24 h) was “up to 100 fold”. The CL/F ([1]; healthy African Americans) was 10.5 L/h, the CL/F ([1]; healthy Chinese subjects) was 5.3 Lh^−1 and the “effect of food on the extent of absorption (AUC0-48)” value ([1]; healthy subjects, 48 h) was “negligible effect; also recorded: reduce the rate but not the extent of absorption”. The “cleared by phase I metabolism (oxidation)” value ([1]; healthy subjects) was ~ 35%, the “cleared by phase II metabolism (glucuronidation)” value ([1]; healthy subjects) was ~ 40% and the “febuxostat eliminated from plasma in the first 9 h post-dose” value ([1]; healthy subjects) was 81%. For the same molecule, the “reduction in AUC0-24 with food” value ([1]; healthy subjects) was 20%, the “reduction in C max with food” value ([1]; healthy subjects) was 50% and the mean initial half-life [1, 5] was 2 h. For the same molecule, the mean terminal half-life [1, 5] was 14 h.
